Laboratory results reported in ChEMBL document CHEMBL3588801, “Thiosemicarbazones as Aedes aegypti larvicidal” (Eur J Med Chem, 2015).
≈ marks a conversion by molar mass, not a printed value. Where “and” joins values, the source holds several entries; their conditions need not be identical. Equal entries are not always repeated.

Test system: Aedes aegypti
Assay: Larvicidal activity against Aedes aegypti L4 stage larvae assessed as induction of larval mortality incubated for 48 hrs
Assay type: functional
Conditions: not given
Summary of the method: (§1)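 Adapted WHO larval test. Compound solubilized with Tween 80 co-solvent in distilled water as stock, then diluted. Fourth-instar A. aegypti larvae, 20 per beaker, in 20 mL test solution; four replicates per concentration, plus a compound-free negative control. Mortality scored after 48 h at 28 ± 2 °C, 70 ± 10 relative humidity (dead = no response to stimulus or failure to surface). LC50 from probit analysis.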

Structure (SMILES) | log(1/LC50)
NC(=S)N/N=C/c1ccc(F)cc1 | 3.507
NC(=S)N/N=C/c1ccc(Cl)cc1 | 3.873
NC(=S)N/N=C/COc1ccc(Cl)c(Cl)c1 | 4.68
NC(=S)N/N=C/COc1cccc(Cl)c1Cl | 4.154
NC(=S)N/N=C/COc1ccc(Cl)cc1 | 4.046
NC(=S)N/N=C/COc1ccccc1 | 3.268
COc1ccc(OC/C=N/NC(N)=S)cc1 | 3.298
NC(=S)N/N=C/COc1cccc(Cl)c1 | 3.542
NC(=S)N/N=C/COc1ccc(Br)cc1 | 4.036
N/C(S)=N/N=C/c1ccc(Cl)c(Cl)c1 | 4.157
NC(=S)N/N=C/c1ccc(Br)cc1 | 3.91
NC(=S)N/N=C/C=C/c1ccccc1 | 3.86

Same assay, conditions: Aedes aegypti, 48 h

Structure (SMILES) | LC50
NC(=S)N/N=C/c1ccc(F)cc1 | 61.3 µg/mL and 311 µM
NC(=S)N/N=C/c1ccc(Cl)cc1 | 28.8 µg/mL and 135 µM
NC(=S)N/N=C/COc1ccc(Cl)c(Cl)c1 | 5.8 µg/mL and 20.9 µM
NC(=S)N/N=C/COc1cccc(Cl)c1Cl | 19.5 µg/mL and 70.1 µM
NC(=S)N/N=C/COc1ccc(Cl)cc1 | 21.9 µg/mL and 89.9 µM
NC(=S)N/N=C/COc1ccccc1 | 113 µg/mL and 538 µM
COc1ccc(OC/C=N/NC(N)=S)cc1 | 120 µg/mL and 503 µM
NC(=S)N/N=C/COc1cccc(Cl)c1 | 70 µg/mL and 287 µM
NC(=S)N/N=C/COc1ccc(Br)cc1 | 26.5 µg/mL and 92 µM
N/C(S)=N/N=C/c1ccc(Cl)c(Cl)c1 | 17.3 µg/mL and 69.7 µM
NC(=S)N/N=C/c1cccc(/C=N/NC(N)=S)c1 | > 200 µg/mL
NC(=S)N/N=C/c1ccc(Br)cc1 | 31.7 µg/mL and 123 µM
NC(=O)N/N=C/c1ccc(F)cc1 | > 200 µg/mL and > 1.1 mM
NC(=O)N/N=C/c1ccc(Cl)c(Cl)c1 | > 200 µg/mL and > 862 µM
NC(=S)N/N=C/C=C/c1ccccc1 | 28.4 µg/mL and 138 µM
C/C(=N\NC(N)=S)C(C)Oc1ccc(Cl)c(Cl)c1 (stereo not drawn) | 3.95 µM

Target: T1, Sterol carrier protein 2 (Aedes aegypti) (UniProt Q86PR3)
T1 sequence (whole entry): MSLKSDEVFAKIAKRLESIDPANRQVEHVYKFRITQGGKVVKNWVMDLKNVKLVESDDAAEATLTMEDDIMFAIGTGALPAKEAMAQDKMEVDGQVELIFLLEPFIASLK
Assay: (§2) Inhibition of NBD-cholesterol binding to recombinant Aedes aegypti SCP-2 protein by fluorescence based assay
Conditions: not given
Summary of the method: (§3)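 Competition assay with purified recombinant AeSCP-2, NBD-cholesterol and compound at increasing concentrations, read as fluorescence intensity. Separate NBD-cholesterol plus compound wells served as background where the compound interfered with fluorescence. Net signal is NBD-cholesterol/SCP-2/compound fluorescence minus that background, plotted as dose-response.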

Structure (SMILES) | inhibition
COc1ccc(OC/C=N/NC(N)=S)cc1 | Dose-dependent effect
NC(=S)N/N=C/c1ccc(O)cc1 | Dose-dependent effect

Target: T2, Sterol carrier protein 2 (Aedes aegypti, UniProt Q86PR3)
T2 sequence (Q86PR3 whole entry): T1 sequence (whole entry)
Assay: as §2
Conditions: not given
Summary of the method: as §3

Structure (SMILES) | EC50 [nM]
COc1ccc(OC/C=N/NC(N)=S)cc1 | 600
NC(=S)N/N=C/c1ccc(O)cc1 | 5000

Test system: not listed separately
Assay: Lipophilicity log P of the compound
Assay type: physicochemical
Conditions: octanol/water
Summary of the method: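 Calculated rather than measured, alongside the B3LYP/6-311++G(d,p) dipole moment.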

Structure (SMILES) | logP
NC(=S)N/N=C/c1ccc(F)cc1 | 2.18
NC(=S)N/N=C/c1ccc(Cl)cc1 | 2.63
NC(=S)N/N=C/COc1ccc(Cl)c(Cl)c1 | 3.3
NC(=S)N/N=C/COc1cccc(Cl)c1Cl | 3.3
NC(=S)N/N=C/COc1ccc(Cl)cc1 | 2.65
NC(=S)N/N=C/COc1ccccc1 | 2.01
COc1ccc(OC/C=N/NC(N)=S)cc1 | 2.09
NC(=S)N/N=C/COc1cccc(Cl)c1 | 2.65
NC(=S)N/N=C/COc1ccc(Br)cc1 | 2.9
N/C(S)=N/N=C/c1ccc(Cl)c(Cl)c1 | 3.27
NC(=S)N/N=C/c1ccc(Br)cc1 | 2.87
C/C(=N\NC(N)=S)C(C)Oc1ccc(Cl)c(Cl)c1 (stereo not drawn) | 4.87

Test system: Aedes aegypti
Assay: Larvicidal activity against Aedes aegypti
Assay type: functional
Conditions: not given
Summary of the method: as §1

Structure (SMILES) | LC50 [µg/mL]
CC(C)CNC(=O)/C=C/C=C/CCCC/C=C/c1ccc2c(c1)OCO2 [RETROFRACTAMIDE B] | 0.1 (≈ 0.281 µM)
CCCCC/C=C/C=C/C(=O)NCC(C)C [PELLITORIN] | 0.92 (≈ 4.12 µM)
CC(C)CNC(=O)/C=C/C=C/CCCCCC/C=C/c1ccc2c(c1)OCO2 [GUINEENSINE] | 0.89 (≈ 2.32 µM)
CC(C)CNC(=O)/C=C/C=C/CC/C=C/c1ccc2c(c1)OCO2 [RETROFRACTAMIDE A] | 0.04 (≈ 0.122 µM)

Test system: not listed separately
Assay: Cytotoxicity against BALB/c mouse splenocytes assessed as reduction in cell viability incubated for 24 hrs by beta-radiation counting based [3H]-thymidine incorporation assay
Design: species or system Splenocyte
Conditions: not given
Summary of the method: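 BALB/c mouse splenocytes seeded at 6 × 10^5 cells/well in RPMI-1640 with 10% FBS and gentamycin; compound added in DMSO at six concentrations (1, 5, 10, 25, 50, 100) in triplicate; 24 h at 37 °C, 5% CO2; then 3H-thymidine pulse and beta counting. Viability as % incorporation versus solvent-only cells; saponin positive control; highest non-toxic concentration estimated.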

Structure (SMILES) | MNTC at 24 h [µM]
NC(=S)N/N=C/c1ccc(F)cc1 | 25.4
NC(=S)N/N=C/c1ccc(Cl)cc1 | 23.3
NC(=S)N/N=C/COc1ccc(Cl)c(Cl)c1 | 89.8
NC(=S)N/N=C/COc1cccc(Cl)c1Cl | 17.9
NC(=S)N/N=C/COc1ccc(Cl)cc1 | 103
NC(=S)N/N=C/COc1ccccc1 | 119
COc1ccc(OC/C=N/NC(N)=S)cc1 | 20.9
NC(=S)N/N=C/COc1cccc(Cl)c1 | 103
NC(=S)N/N=C/c1ccc(O)cc1 | 5.12
NC(=S)N/N=C/COc1ccc(Br)cc1 | > 347
N/C(S)=N/N=C/c1ccc(Cl)c(Cl)c1 | 20.2
NC(=S)N/N=C/c1ccc(Br)cc1 | < 3.87
NC(=O)N/N=C/c1ccc(F)cc1 | > 55.1
NC(=O)N/N=C/c1ccc(Cl)c(Cl)c1 | > 431
NC(=S)N/N=C/C=C/c1ccccc1 | < 4.87
